According to ChEMBL document CHEMBL1137220, “2-(2-(dimethylaminomethyl)phenoxy)-5-iodophenylamine: an improved serotonin transporter imaging agent” (J Med Chem, 2004):

Experiments:
[1] = Regional brain distribution in rat cortex was determined after 30 min of intravenous administration of the compound; [125I]- is used as radioactive isotope; format: ADME; conditions: in vivo, 0.5 h
Procedure, shortened: (§1)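 Rats, three per group, injected with 10 μCi tracer in 0.2 mL saline via the femoral vein under ether anesthesia and killed by cardiac excision at the stated time. Cortex (frontal plus occipital), striatum, hippocampus, cerebellum and hypothalamus were dissected, weighed and gamma-counted. Values are % dose/g, calculated by comparison with counts of a 100-fold diluted aliquot of the injected dose.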

[2] = Distribution ratio in striatum and cerebellum was determined after 120 min of intravenous administration of the compound; [125I]- is used as radioactive isotope; format: ADME, tissue-based; conditions: rat, 2 h
Procedure, shortened: (§2)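 Rats, three per group, given 10 μCi tracer in 0.2 mL saline into the femoral vein under ether anesthesia, then killed by cardiac excision at the stated time. Brain regions were dissected, weighed and counted. Percent dose/g was calculated against a 1% diluted aliquot of the injected dose. The ratio is (region − cerebellum)/cerebellum on a % dose/g basis, with cerebellum as background.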

[3] = Regional brain distribution in rat striatum was determined after 30 min of intravenous administration of the compound; [125I]- is used as radioactive isotope; format: ADME, tissue-based; conditions: in vivo, 0.5 h; procedure, shortened: as §1
[4] = Distribution ratio in hypothalamus and cerebellum was determined after 2 min of intravenous administration of the compound; [125I]- is used as radioactive isotope; format: ADME, tissue-based; conditions: rat
Procedure, shortened: (§3)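 After femoral-vein injection of 10 μCi [¹²⁵I] tracer in 0.2 mL saline under ether anaesthesia (three rats per group), brain regions were dissected, weighed and counted: cortex (frontal plus occipital), hippocampus, hypothalamus and cerebellum. %dose/g was calculated against a diluted injected-dose standard. Ratio = (region − cerebellum)/cerebellum on a %dose/g basis, with cerebellum as the background region.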

[5] = Distribution ratio in hypothalamus and cerebellum was determined after 60 min of intravenous administration of the compound; [125I]- is used as radioactive isotope; format: ADME, tissue-based; conditions: rat, 1 h; procedure, shortened: as §2
[6] = Regional brain distribution in rat cerebellum was determined after 6 hours of intravenous administration of the compound; [125I]- is used as radioactive isotope; format: ADME, tissue-based; conditions: in vivo; procedure, shortened: as §1
[7] = Regional brain distribution in rat hippocampus was determined after 60 min of intravenous administration of the compound; [125I]- is used as radioactive isotope; format: ADME, tissue-based; conditions: in vivo, 1 h; procedure, shortened: as §1
[8] = Distribution ratio in cortex and cerebellum was determined after 60 min of intravenous administration of the compound; [125I]- is used as radioactive isotope; format: ADME, tissue-based; conditions: rat, 1 h; procedure, shortened: as §3
[9] = Regional brain distribution in rat hippocampus was determined after 2 min of intravenous administration of the compound; [125I]- is used as radioactive isotope; format: ADME, tissue-based; conditions: in vivo; procedure, shortened: as §1
[10] = Regional brain distribution in rat hypothalamus was determined after 2 min of intravenous administration of the compound; [125I]- is used as radioactive isotope; format: ADME, tissue-based; conditions: in vivo; procedure, shortened: as §1
[11] = Regional brain distribution in rat cerebellum was determined after 11 hours of intravenous administration of the compound; [125I]- is used as radioactive isotope; format: ADME, tissue-based; conditions: in vivo; procedure, shortened: as §1
[12] = Regional brain distribution in rat hypothalamus was determined after 11 hours of intravenous administration of the compound; [125I]- is used as radioactive isotope; format: ADME, tissue-based; conditions: in vivo; procedure, shortened: as §1
[13] = Regional brain distribution in rat hypothalamus was determined after 24 hours of intravenous administration of the compound; [125I]- is used as radioactive isotope; format: ADME, tissue-based; conditions: in vivo; procedure, shortened: as §1
[14] = Distribution ratio in cortex and cerebellum was determined after 2 min of intravenous administration of the compound; [125I]- is used as radioactive isotope; format: ADME, tissue-based; conditions: rat; procedure, shortened: as §3
[15] = target: Sodium-dependent dopamine transporter (Homo sapiens, UniProt Q01959); assay: Binding affinity for dopamine transporter expressed in […] cells; format: cell-based
Procedure, shortened: (§4)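 Membranes from confluent pig kidney LLC-PK₁ cells stably expressing the respective transporter, homogenized and pelleted, 30–40 μg protein. Incubated with 0.4 nM [¹²⁵I]IPT or [¹²⁵I]IDAM and 8–10 competitor concentrations (10⁻¹⁰ to 10⁻⁵ M) in 50 mM Tris-HCl pH 7.4, 120 mM NaCl, 0.1% BSA, 1 h at room temperature. Nonspecific binding was defined with 10 μM CFT for IPT and 1 μM IDAM for IDAM. Filtration, gamma counting, nonlinear regression for Ki.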

[16] = Biodistribution in rat lung was determined after 60 min of intravenous administration of the compound; [125I]- is used as radioactive isotope; format: ADME, organism-based; conditions: in vivo, 1 h
Procedure, shortened: (§5)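 Rats under ether anesthesia, three per group, received 10 μCi tracer in 0.2 mL saline into the femoral vein. They were killed by cardiac excision under ether at each time point. Organs were removed, weighed and counted. Percent dose per organ was calculated against a 1%-of-injected-dose standard counted at the same time.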

[17] = Biodistribution in rat skin was determined after 60 min of intravenous administration of the compound; [125I]- is used as radioactive isotope; format: ADME, organism-based, Zone of skin; conditions: in vivo, 1 h
Procedure, shortened: (§6)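 Rats, three per group, under ether anaesthesia, received 10 μCi of [¹²⁵I]-labelled tracer in 0.2 mL saline into the femoral vein. They were killed by cardiac excision under ether at each time point. Organs were removed, weighed and counted. Percent dose per organ was calculated against counts of a 1% aliquot of the injected dose (100-fold diluted) counted at the same time.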

[18] = Biodistribution in rat brain was determined after 30 min of intravenous administration of the compound; [125I]- is used as radioactive isotope; format: ADME, organism-based; conditions: in vivo, 0.5 h; procedure, shortened: as §5
[19] = Biodistribution in rat heart was determined after 60 min of intravenous administration of the compound; [125I]- is used as radioactive isotope; format: ADME, organism-based; conditions: in vivo, 1 h; procedure, shortened: as §5
[20] = Biodistribution in rat blood was determined after 120 min of intravenous administration of the compound; [125I]- is used as radioactive isotope; format: ADME, organism-based; conditions: in vivo, 2 h; procedure, shortened: as §5
[21] = Biodistribution in rat heart was determined after 240 min of intravenous administration of the compound; [125I]- is used as radioactive isotope; format: ADME, organism-based; conditions: in vivo, 4 h; procedure, shortened: as §5
[22] = Biodistribution in rat blood was determined after 11 hours of intravenous administration of the compound; [125I]- is used as radioactive isotope; format: ADME, organism-based; conditions: in vivo; procedure, shortened: as §5
[23] = Biodistribution in rat spleen was determined after 120 min of intravenous administration of the compound; [125I]- is used as radioactive isotope; format: ADME, organism-based; conditions: in vivo, 2 h; procedure, shortened: as §6
[24] = Biodistribution in rat spleen was determined after 240 min of intravenous administration of the compound; [125I]- is used as radioactive isotope; format: ADME, organism-based; conditions: in vivo, 4 h; procedure, shortened: as §6
[25] = Biodistribution in rat liver was determined after 120 min of intravenous administration of the compound; [125I]- is used as radioactive isotope; format: ADME, organism-based; conditions: in vivo, 2 h; procedure, shortened: as §5
[26] = Biodistribution in rat muscle was determined after 30 min of intravenous administration of the compound; [125I]- is used as radioactive isotope; format: ADME, organism-based, Muscle tissue; conditions: in vivo, 0.5 h; procedure, shortened: as §6
[27] = Biodistribution in rat brain was determined after 11 hours of intravenous administration of the compound; [125I]- is used as radioactive isotope; format: ADME, organism-based; conditions: in vivo; procedure, shortened: as §5
[28] = Biodistribution in rat kidney was determined after 120 min of intravenous administration of the compound; [125I]- is used as radioactive isotope; format: ADME, organism-based; conditions: in vivo, 2 h; procedure, shortened: as §5
[29] = Biodistribution in rat kidney was determined after 240 min of intravenous administration of the compound; [125I]- is used as radioactive isotope; format: ADME, organism-based; conditions: in vivo, 4 h; procedure, shortened: as §5
[30] = Biodistribution in rat kidney was determined after 11 hours of intravenous administration of the compound; [125I]- is used as radioactive isotope; format: ADME, organism-based; conditions: in vivo; procedure, shortened: as §5
[31] = target: Sodium-dependent serotonin transporter (Homo sapiens, UniProt P31645); assay: Binding affinity for serotonin transporter expressed in […] cells; format: cell-based; procedure, shortened: as §4
Chain of Sodium-dependent serotonin transporter (P31645 whole entry): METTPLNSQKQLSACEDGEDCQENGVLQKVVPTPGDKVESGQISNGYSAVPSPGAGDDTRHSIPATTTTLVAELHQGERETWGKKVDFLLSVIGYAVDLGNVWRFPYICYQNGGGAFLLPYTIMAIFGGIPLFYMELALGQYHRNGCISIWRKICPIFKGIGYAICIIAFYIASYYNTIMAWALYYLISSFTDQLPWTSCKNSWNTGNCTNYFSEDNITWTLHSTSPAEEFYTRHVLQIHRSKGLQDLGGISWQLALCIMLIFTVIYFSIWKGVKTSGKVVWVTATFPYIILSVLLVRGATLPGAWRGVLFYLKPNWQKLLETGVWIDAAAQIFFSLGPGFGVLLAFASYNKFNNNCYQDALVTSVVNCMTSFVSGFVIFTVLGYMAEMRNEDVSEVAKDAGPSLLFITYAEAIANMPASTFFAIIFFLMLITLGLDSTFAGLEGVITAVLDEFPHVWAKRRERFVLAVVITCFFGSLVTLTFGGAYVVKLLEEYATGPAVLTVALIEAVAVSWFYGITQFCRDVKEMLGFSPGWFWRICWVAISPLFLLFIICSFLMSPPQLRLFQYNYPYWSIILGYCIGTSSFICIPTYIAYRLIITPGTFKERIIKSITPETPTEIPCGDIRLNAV

Chain of Sodium-dependent dopamine transporter (Q01959 whole entry): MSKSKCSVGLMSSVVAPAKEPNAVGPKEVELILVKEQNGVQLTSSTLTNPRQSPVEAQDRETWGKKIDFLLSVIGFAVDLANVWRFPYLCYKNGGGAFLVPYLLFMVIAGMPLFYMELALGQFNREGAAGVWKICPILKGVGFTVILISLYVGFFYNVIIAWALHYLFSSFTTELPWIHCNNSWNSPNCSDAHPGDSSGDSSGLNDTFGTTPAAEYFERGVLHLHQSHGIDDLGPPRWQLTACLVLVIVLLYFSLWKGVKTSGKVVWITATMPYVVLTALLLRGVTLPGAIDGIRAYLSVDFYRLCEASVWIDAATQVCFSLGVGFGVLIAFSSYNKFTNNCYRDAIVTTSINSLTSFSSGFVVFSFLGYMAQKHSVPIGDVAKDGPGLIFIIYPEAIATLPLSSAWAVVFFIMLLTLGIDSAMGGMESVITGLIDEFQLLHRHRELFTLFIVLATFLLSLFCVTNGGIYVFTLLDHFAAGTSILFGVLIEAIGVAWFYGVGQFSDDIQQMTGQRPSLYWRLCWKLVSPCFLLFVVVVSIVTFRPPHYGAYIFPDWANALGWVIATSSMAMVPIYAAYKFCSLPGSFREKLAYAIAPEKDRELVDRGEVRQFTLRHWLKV

`CN(C)Cc1ccccc1Oc1ccc(I)cc1N` showed a Dose/g [1] of 1.25%, a Dose/g [2] of 2.53% and a Dose/g [3] of 1.16%. For the same molecule, the Dose/g [4] was 0.24%, the Dose/g [5] was 1.92% and the Dose/g [6] was 0.027%. It also gave a Dose/g [7] of 0.94%, a Dose/g [8] of 1.35% and a Dose/g [9] of 0.86%. It also gave a Dose/g [10] of 0.96%, a Dose/g [11] of 0.01% and a Dose/g [12] of 0.01%. It also gave a Dose/g [13] of 0.006%, a Dose/g [14] of 0.56% and a Ki [15] of 309 nM. It also gave a Dose [16] of 1.79%, a Dose [17] of 13.9% and a Dose [18] of 2.12%. For the same molecule, the Dose [19] was 0.2%, the Dose [20] was 3.15% and the Dose [21] was 0.08%. The Dose [22] was 2.52%, the Dose [23] was 0.27% and the Dose [24] was 0.13%. For the same molecule, the Dose [25] was 4.9%, the Dose [26] was 18.1% and the Dose [27] was 0.02%. For the same molecule, the Dose [28] was 1.24%, the Dose [29] was 0.61% and the Dose [30] was 0.4%. For the same molecule, the Ki [31] was 0.37 nM.
